Compound activity (PubChem BioAssay)
This is a sample that favours compounds with a hit; in the whole collection about 3.1% have one here.
IMP-1 inh: inhibitors of Pseudomonas aeruginosa IMP-1 metallo-beta-lactamase | purified IMP-1, nitrocefin hydrolysis, epi-absorbance fluorescence | AID 1556 | inhibition, % at 5.6 µM | 0.45% of 290,000 active;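 active = inhibition above the mean plus 3 SD of all compounds in the same screening run, cut at about 4.5% in these data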;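 note: 0% = IMP-1 with DMSO and 100% = DMSO wells lacking enzyme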
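Assay system: purified recombinant IMP-1 beta-lactamase. Input: IMP-1 0.2 nM before substrate addition. Buffer or medium: Zinc- and detergent-supplemented HEPES buffer, pH 7.1. Schedule: 25 °C, 15 min preincubation, 25 min reaction. Signal: Epi-absorbance fluorescence, 480 nm excitation, 530 nm emission. Evaluation: percent inhibition from optical density relative to buffer-blank wells.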
SUMO HTRF inh: inhibitors of human SUMOylation (UBC9); P63279; AID 2006; inhibition, % at 35 µM; 0.36% of 290,000 active; HTRF SUMOylation assay, SAE1/SAE2 + UBC9, in vitro; in the data active = inhibition above about 50%, passing the limit was not always enough
Target sequence (P63279 whole entry, looked up): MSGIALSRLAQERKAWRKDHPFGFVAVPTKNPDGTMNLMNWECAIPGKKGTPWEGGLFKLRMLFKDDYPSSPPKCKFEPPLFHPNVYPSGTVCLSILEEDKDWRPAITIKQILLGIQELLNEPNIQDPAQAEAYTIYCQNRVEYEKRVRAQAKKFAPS
VIM-2 inhibitor: blocks Pseudomonas aeruginosa VIM-2 metallo-beta-lactamase | 0.89% of 290,000 active | inhibition, % at 5.6 µM | purified VIM-2, nitrocefin hydrolysis, epi-absorbance fluorescence;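 active = inhibition above the mean of all tested compounds plus 3 SD, cutoff set per screening run, cut at about 7.5% in these data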;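 note: red hydrolysis product quenches plate fluorescence so inhibitors raise well fluorescence; 0% = enzyme with DMSO and 100% = DMSO without enzyme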
NS3 helicase inh: HCV NS3 helicase inhibition. inhibition, % at 10.9 µM. NS3 helicase DNA unwinding, Cy5 molecular beacon fluorescence. 0.56% of 290,000 active;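 active = inhibition above the mean of all tested compounds plus 3 SD, set per campaign, cut at about 35% in these data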;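 note: 0% = DMSO wells and 100% = thioflavine S control wells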
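Test system: hepatitis C virus NS3 helicase domain fragment enzyme. Also added: annealed dual-labelled DNA beacon duplex, ATP-started. Timing: 60 min unwinding reaction at 25 °C after ATP addition. Technique: Cy5 fluorescence. Measure: % inhibition of unwinding.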
PHOSPHO1 inh: blocks human PHOSPHO1 phosphatase activity | AID 1565 | inhibition, % at 13.3 µM | recombinant PHOSPHO1, absorbance phosphatase assay | 1.1% of 290,000 active; in the data active = inhibition above about 60%
Target sequence (Q8TCT1 whole entry, looked up): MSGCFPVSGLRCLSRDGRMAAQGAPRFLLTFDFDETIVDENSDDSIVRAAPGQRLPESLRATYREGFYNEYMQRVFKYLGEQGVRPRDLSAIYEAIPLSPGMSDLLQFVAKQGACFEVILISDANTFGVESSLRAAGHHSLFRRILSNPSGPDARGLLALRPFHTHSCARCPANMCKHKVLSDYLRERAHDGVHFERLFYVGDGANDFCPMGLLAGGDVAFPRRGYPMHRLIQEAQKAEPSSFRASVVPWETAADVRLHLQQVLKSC
HCV core dimer: blocks dimerization of HCV core protein. TR-FRET GST/Flag-core106 dimerization, 1536-well. inhibition, % at 5 µM. 0.33% of 300,000 active. AID 1899;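 active = inhibition above the mean of all tested compounds plus 3 SD, set per screening campaign, cut at about 45% in these data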
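System: GST/Flag-tagged HCV core106 proteins. Incubation: compound-protein-antibody incubation 4 h at 22.5 °C. Technique: HTRF with 340 nm excitation, 617/671 nm emission. Medium: KF-containing HEPES buffer, pH 7.45, DTT, CHAPS, BSA. Read-out: inhibition (%) from 671 over 617 nm ratio. Also added: Eu(K)-anti-GST 90 ng/mL plus XL665-anti-Flag 1 µg/mL.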
* marks the source's active call; other numbers are inactive results; / = no result given.

SMILES	IMP-1 inh	SUMO HTRF inh	VIM-2 inhibitor	NS3 helicase inh	PHOSPHO1 inh	HCV core dimer
Cc1ccc(NC2c3ncccc3C(=O)N2c2ccccc2C)cc1C (stereo unspecified)	-1.4	29.5	0.3	-2.2	85.5*	0.4
Cc1ccc(S(=O)(=O)N(C)CC(=O)OCc2nnc(-c3ccccc3)o2)cc1	-1.2	14.4	-3.1	1.2	-16.3	1.3
CC(NCCCOc1cccc2ccccc12)c1ccccc1 (stereo unspecified)	-2.2	3.3	-0.9	-72.7	3.1	-7.9
O=C(Nn1cnnc1)c1ccccc1Cl	-1.7	11.8	-2.0	7.9	28.3	-2.3
COc1ccc(OC)c(NC(=O)CSc2nnc3ccc(-c4ccccn4)nn23)c1	/	/	/	/	/	-1.2
CCCCN1C(=O)C(=Nc2cccc3cnccc23)c2ccccc21	-2.4	98.7*	0.2	-7.2	36.7	7.8
COc1ccc(/C=N/NC(=O)c2cccnc2)cc1CSc1ccccn1	-2.2	23.5	-3.5	-2.8	20.0	0.6
COc1cc(/C=C2/SC(=S)N(Cc3ccccc3)C2=O)ccc1O	4.7*	-3.5	2.8	-0.2	34.0	-4.3
CC(=O)c1c(C)n(-c2ccc(Br)cc2)c2ccc(O)cc12	-1.5	15.7	1.9	-10.1	8.8	3.3
COc1ccccc1Nc1nc(-c2sc(NC(=O)CC(C)C)nc2C)cs1	-1.0	5.8	-1.5	-1.3	76.8*	-1.3
Cc1ccc(C(=O)CNc2ccc(C)c(Cl)c2)cc1	-3.7	0.7	-1.0	5.3	-27.0	2.0
O=C1/C(=C/c2ccccc2F)SC(=S)N1CCC(=O)N1CCCCC1CCO (stereo unspecified)	-1.8	/	-1.3	-7.5	64.0*	12.2
COc1ccc(CNCc2cccc(Oc3ccccc3)c2)cc1	-1.4	15.1	-1.8	-58.4	1.8	-3.5
Cc1ccc(S(=O)(=O)N2CCN(C(=O)CN3C(=O)NC4(CCCC4)C3=O)CC2)c(C)c1	/	/	/	/	/	2.8
NC(=O)C1CCN(C(=O)/C(=C/c2ccccc2)NC(=O)c2ccccc2)CC1	-0.3	7.9	0.1	2.2	35.6	/
CCc1nnc2c(NCCc3ccccc3)nc3ccccc3n12	-1.7	15.0	8.5*	4.7	11.4	3.3
C=CCC1(CC=C)CCCN1C(=O)c1cc(COc2cccc(C(F)(F)F)c2)on1	-5.5	-12.2	-1.0	0.6	61.0*	/
CCCCC(NC(=O)Cc1c(C)c2cc3c(-c4ccccc4)coc3c(C)c2oc1=O)C(=O)O (stereo unspecified)	-3.8	9.0	8.5*	-6.7	23.3	6.6
CCN(CC)S(=O)(=O)c1ccc(NC2=NS(=O)(=O)c3ccccc32)cc1	-2.6	20.3	-1.4	0.9	1.7	-4.1
O=C(Nc1ccc2ccccc2n1)c1ccccc1Br	-3.0	12.2	-1.1	6.6	4.1	10.6
COc1cc2cc(CN(CCCN3CCOCC3)C(=O)Nc3ccc(F)cc3)c(=O)[nH]c2cc1OC	0.3	2.9	8.8*	-11.1	47.1	-3.2
COc1cc(CNc2ccc(O)cc2)cc(Br)c1OCc1ccccc1F	-4.3	90.8*	-3.0	18.5	-16.4	5.3
CC1(C)Cc2c(sc3[nH]c(=S)n(Cc4ccccc4)c(=O)c23)CO1	-4.4	23.1	-6.3	-4.5	76.4*	1.3
Cc1ccc(N2CC(O)(c3cccs3)[N+]3=C2CCCC3)cc1 (stereo unspecified)	0.2	-0.4	0.1	-7.1	60.9*	-1.5
O=C(CN1CCC(n2cnc3cc(F)ccc32)CC1)Nc1ccccc1Br	-2.0	-8.2	9.8*	-31.4	-3.9	-3.5
SMILES	IMP-1 inh	SUMO HTRF inh	VIM-2 inhibitor	NS3 helicase inh	PHOSPHO1 inh	HCV core dimer
N#CCCn1c(=S)[nH]c2ccccc21	-3.4	8.5	-0.4	-1.0	88.1*	-6.7
O=[N+]([O-])c1ccc(C2=NN(c3ccccc3)C(c3ccco3)C2)cc1 (stereo unspecified)	6.6*	8.3	2.9	21.9	21.9	/
COC(=O)c1ccc(NC(=O)c2ccc(C)cc2)o1	5.5*	30.0	-0.8	-1.9	18.3	-4.9
COc1ccc(NC(=O)Cn2ncc(Cl)c(Cl)c2=O)cc1S(=O)(=O)N1CCOCC1	0.1	22.4	-0.8	35.3	-32.0	50.0*
N#Cc1c(SCC(N)=O)nc2c(c1-c1ccncc1)CCCC2	-3.6	-9.6	1.1	-9.7	12.7	13.0
Cc1cccc2cc(C(c3nnnn3C3CCCC3)N3CCOCC3)c(=O)[nH]c12 (stereo unspecified)	-0.6	33.5	0.8	-8.3	85.6*	-1.9
COc1ccc(/C=N\NS(=O)(=O)c2ccc(Br)cc2)cc1COc1ccccc1[N+](=O)[O-]	-4.9	-21.2	-2.1	-3.8	-4.4	7.7
CC[C@@H](C)[C@H](NC(=O)Cc1c(C)c2c(cc(C)c3c(C)coc32)oc1=O)C(=O)O	-1.3	44.5	0.4	12.3	28.3	/
CCOC(=O)c1c(C)[nH]c(C)c1C(=O)COC(=O)CNC(=O)c1ccc(OCC)cc1	4.7*	-0.8	-2.4	-6.2	-23.9	-1.6
CC(C)(C)C(=O)COC(=O)c1c2c(nc3ccccc13)CCC2	1.1	2.1	2.1	25.9	28.3	54.0*
CCOC(=O)c1cnc2ccc(C)cc2c1NCCN1CCOCC1	-0.5	-5.1	3.6	-3.1	5.1	-2.5
S=C(Nc1ccc2nccnc2c1)N1CCOCC1	-2.5	89.0*	1.2	0.4	-27.1	3.0
O/N=C/c1ccc2cccc(OCc3ccccc3)c2n1	-3.4	19.6	-3.4	0.1	34.0	-7.8
COC(=O)c1cc(Br)c(N)cc1OC	-3.5	18.1	-2.7	2.8	61.0*	-0.5
Cn1c(SCC2CCCO2)nnc1-c1cccc([N+](=O)[O-])c1 (stereo unspecified)	-3.1	9.5	-5.1	7.6	44.9	10.5
Cc1ccc(C2NC(=O)c3c(sc(C)c3C)N2)c(O)c1 (stereo unspecified)	-0.1	10.2	-1.9	0.4	104.3*	2.6
Cc1cncn1CCc1nc2c3ccccc3nc(=S)n2[nH]1	-10.3	/	-0.7	-1.8	/	/
S=c1[nH]nc(-c2ccccn2)n1/N=C/c1ccc(-c2ccccc2Br)o1	-3.6	16.0	-1.2	9.2	61.6*	/
CC1C(=O)N2CCCc3cc(S(=O)(=O)Nc4ccccc4C(N)=O)cc1c32 (stereo unspecified)	/	/	/	/	/	-0.1
CCc1cc(=O)oc2c(C)c(OC(C)C(=O)N3CCC[C@@H]3C(=O)O)ccc12 (stereo partly specified)	0.4	-6.6	1.1	9.0	18.2	4.2
O=C1OC(c2ccc(F)cc2)=C/C1=C\c1ccc(O)cc1	-3.7	10.5	-0.8	11.3	-6.3	0.7
CC1CC1C(=O)Nc1nc(-c2cccs2)c(-c2cccs2)s1 (stereo unspecified)	-3.3	8.5	0.9	5.7	3.9	50.5*
Cc1oc2c(c(C)cc3oc(=O)c(CC(=O)NCC(=O)NCC(=O)O)c(C)c32)c1C	-2.5	52.6*	0.6	9.1	14.0	10.4
O=C(NCCCC1CCCC1)C1CCC(=O)N(Cc2ccc(Cl)cc2)C1 (stereo unspecified)	-1.6	-8.4	1.4	-16.8	17.6	2.6
